Test results reported in ChEMBL document CHEMBL1121556, “Structure-activity relationships in a series of newly synthesized 1-amino-substituted ellipticine derivatives” (J Med Chem, 1980).
pIC50: −log10 of the molar value. Starred links: 1 amine or outer side, 2 acyl side, 3 side chain; linkers in the order of their positions; H or OH if unused. Positions of bridges follow the written chain, without caps; N, C: chain ends. Non-standard residues stand in square brackets, D forms with d. Residues, ends and D or L forms follow the SMILES beside them. Chains are numbered I, II in the order given. Actinocin(1to9) = Cc1c2oc3c(C)ccc(C(=O)[*:2])c3nc-2c(C(=O)[*:1])c(N)c1=O; NMeV = CN[C@H](C(=O)O)C(C)C; Sar = CNCC(=O)O

What was measured:
Mus musculus [1] = experiment: In vivo acute toxicity (lethal dose) against mice by intraperitoneal administration; assay type: organism-based; conditions: ip
In short: (§1)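 Mice (ICFW, C3H or B6D2 F1; 6-8 weeks; 22-24 g) in five groups of six. Drug dissolved in acidified saline (equimolar acetic acid) and given as a single ip or iv dose of 2, 5, 10, 25 or 50 mg/kg. Mortality observed over 30 days to set the lethal dose (LD100) and the highest nonlethal dose (LD0).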

Mus musculus [2] = experiment: In vivo evaluation of antitumor activity on L1210 leukemia cells at the dose 15 mg/kg administered intraperitoneally 1 day after 10 e5 L1210 leukemia cells and Mean survival time; assay type: functional; conditions: route intraperitoneal
[3] = tested on: Friend leukemia cells (Mus musculus); experiment: In vitro concentration required for growth inhibition of murine Friend leukemia cell; conditions: read-out: ID50 (the source's name)
Mus musculus [4] = experiment: In vivo antitumor activity on L1210 leukemia cells at the dose 15 mg/kg administered intraperitoneally 1 day after 10 e5 L1210 leukemia cells and range of deaths; assay type: functional; conditions: route intraperitoneal
Mus musculus [5] = experiment: In vivo evaluation of antitumor activity on L1210 leukemia cells at the dose 15 mg/kg administered intraperitoneally 1 day after 10 e5 L1210 leukemia cells and increase in life span; assay type: functional; conditions: L1210, ip, 24 h, route intraperitoneal
Mus musculus [6] = experiment: In vivo acute toxicity (nonlethal dose) against mice by intraperitoneal administration; assay type: organism-based; conditions: ip; in short: as §1
Nucleic Acid [7] = experiment: Apparent association constant towards DNA at concentration of 10e-7/M; assay type: nucleic-acid assay; conditions: Bos taurus
In short: (§2)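 Association constants for DNA binding were derived from absorption changes of calf thymus DNA at 6 × 10^-7 M, expressed as mononucleotide concentration. The buffer was 50 mM Tris-HCl, pH 7.4, with 0.1 M NaCl.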

Mus musculus [8] = experiment: In vivo antitumor activity on L1210 leukemia cells at the dose 2.5 mg/kg administered intraperitoneally 1 day after 10 e5 L1210 leukemia cells and range of deaths; assay type: functional; conditions: route intraperitoneal
Mus musculus [9] = experiment: In vivo evaluation for the antitumor activity on L1210 leukemia cells at the dose 2.5 mg/kg administered intraperitoneally 1 day after 10 e5 L1210 leukemia cells and increase in life span; assay type: functional; conditions: L1210, ip, 24 h, route intraperitoneal
Mus musculus [10] = experiment: In vivo acute toxicity (lethal dose) against mice by intravenous administration; assay type: organism-based; in short: as §1
Mus musculus [11] = experiment: In vivo evaluation for the antitumor activity on L1210 leukemia cells at the dose 2.5 mg/kg administered intraperitoneally 1 day after 10 e5 L1210 leukemia cells and Mean survival time; assay type: functional; conditions: route intraperitoneal
Mus musculus [12] = experiment: In Vivo evaluation for the antitumor activity on grafted tumor friend cells at the dose 2.5 mg/kg and Increase in the life span; assay type: functional
In short: (§3)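 Friend tumor cells, 10^6, injected iv into syngeneic mice. Mice randomized in groups of 16. Drug dissolved in acidified saline (equimolar acetic acid) and given as a single iv dose 3 days after inoculation. Median survival time recorded. %ILS = (treated median survival − control median survival)/control median survival × 100.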

Mus musculus [13] = experiment: In Vivo antitumor activity on grafted tumor friend cells at the dose 2.5 mg/kg and decrease in intravenous 10 e 6 cells and median survival time; assay type: functional; in short: as §3
Mus musculus [14] = experiment: In vivo acute toxicity (nonlethal dose) against mice by intravenous administration; assay type: organism-based; in short: as §1
Nucleic Acid [15] = experiment: B app constant towards DNA; assay type: nucleic-acid assay; conditions: Bos taurus; in short: as §2
Nucleic Acid [16] = experiment: Apparent association constant towards DNA at concentration of 10e-7/M.; assay type: nucleic-acid assay; conditions: Bos taurus; in short: as §2
Mus musculus [17] = experiment: In vivo evaluation for the antitumor activity on L1210 leukemia cells at the dose 15 mg/kg administered intraperitoneally; assay type: functional; conditions: route intraperitoneal
Mus musculus [18] = experiment: In vivo evaluation for the antitumor activity on L1210 leukemia cells at the dose 15 mg/kg administered intraperitoneally 1 day after 10 e5 L1210 leukemia cells and increase in life span;(P<0.01).; assay type: functional; conditions: L1210, ip, 24 h, route intraperitoneal
Nucleic Acid [19] = experiment: Apparent association constant towards DNA at concentration of 1E-7/M; assay type: nucleic-acid assay; conditions: Bos taurus; in short: as §2
Nucleic Acid [20] = experiment: Apparent association constant towards DNA at concentration of […].; assay type: nucleic-acid assay; conditions: Bos taurus; in short: as §2
Mus musculus [21] = experiment: In vivo evaluation of antitumor activity on L1210 leukemia cells at the dose 10 mg/kg administered intraperitoneally 1 day after 10 e5 L1210 leukemia cells and Mean survival time; assay type: functional; conditions: route intraperitoneal
Mus musculus [22] = experiment: In vivo antitumor activity on L1210 leukemia cells at the dose 10 mg/kg administered intraperitoneally 1 day after 10 e5 L1210 leukemia cells and range of deaths; assay type: functional; conditions: route intraperitoneal
Mus musculus [23] = experiment: In vivo evaluation of antitumor activity on L1210 leukemia cells at the dose 10 mg/kg administered intraperitoneally 1 day after 10 e5 L1210 leukemia cells and increase in life span; assay type: functional; conditions: L1210, ip, 24 h, route intraperitoneal

Row | pIC50 [3] | Bapp (Nucleic Acid [15]) | SMILES | LD100 (Mus musculus [1]) [mg/kg] | LD0 (Mus musculus [6]) [mg/kg] | also measured
1 | < 4.00 | – | COc1ccc2[nH]c3c(C)c4cc[n+](C)c(N(C)C)c4cc3c2c1 | – | – | –
2 | 9.00 | – | Cc1c2oc3c(C)ccc(C(=O)N[C@@H]4C(=O)N[C@H](C(C)C)C(=O)N5CCC[C@H]5C(=O)N(C)CC(=O)N(C)[C@@H](C(C)C)C(=O)O[C@@H]4C)c3nc-2c(C(=O)N[C@@H]2C(=O)N[C@H](C(C)C)C(=O)N3CCC[C@H]3C(=O)N(C)CC(=O)N(C)[C@@H](C(C)C)C(=O)O[C@@H]2C)c(N)c1=O [DACTINOMYCIN] (I: T[dV]P[Sar][NMeV] / II: T[dV]P[Sar][NMeV]; ester I:1-I:C, II:1-II:C; linker I:N-II:N via Actinocin(1to9)) | – | – | –
3 | 6.10 | 0.11 | COc1ccc2[nH]c3c(C)c4ccnc(NCCN(C)C)c4cc3c2c1 | – | – | K app (Nucleic Acid [7]): 2.8e+07 M⁻¹
4 | 5.30 | – | COc1ccc2[nH]c3c(C)c4cc[n+](C)c(Nc5ccccc5)c4cc3c2c1 | – | – | –
5 | 6.10 | 0.11 | COc1ccc2[nH]c3c(C)c4ccnc(NCCCCCCN)c4cc3c2c1 | – | – | K app (Nucleic Acid [16]): 3.5e+07 M⁻¹
6 | 6.00 | – | CCN(CC)CCCNc1nccc2c(C)c3[nH]c4ccc(OCc5ccccc5)cc4c3c(C)c12 | – | – | –
7 | 6.00 | 0.09 | COc1ccc2[nH]c3c(C)c4ccnc(NCCCN(C)C)c4cc3c2c1 | – | – | K app (Nucleic Acid [20]): 3.15e+07 M⁻¹
8 | 6.30 | – | COc1ccc2[nH]c3c(C)c4ccnc(NCCCn5ccnc5)c4cc3c2c1 | – | – | –
9 | 6.52 | – | Cc1c2ccnc(NCCCN)c2cc2c1[nH]c1ccc(OCc3ccccc3)cc12 | – | – | –

Row | SMILES | pIC50 [3] | Bapp (Nucleic Acid [15]) | LD100 (Mus musculus [1]) [mg/kg] | LD0 (Mus musculus [6]) [mg/kg] | also measured
10 | COc1ccc2[nH]c3c(C)c4ccnc(NCCCN(C)C)c4c(C)c3c2c1 | 6.52 | – | 30 | 15 | MST (Mus musculus [2]): 15.3 days; Range of deaths (Mus musculus [4]): 18 days; ILS at 15 mg/kg (Mus musculus [5]): 33.3%
11 | CCN(CC)CCCNc1nccc2c(C)c3[nH]c4ccc(O)cc4c3c(C)c12 | 7.52 | 0.16 | 7 | 2.5 | K app (Nucleic Acid [7]): 2e+07 M⁻¹; Range of deaths (Mus musculus [8]): 19 days; ILS at 2.5 mg/kg (Mus musculus [9]): 57.1%; LD100 (Mus musculus [10]): 7 mg/kg; MST (Mus musculus [11]): 16.4 days; ILS at 2.5 mg/kg (Mus musculus [12]): 34.1%; MST (Mus musculus [13]): 11.4 days; LD0 (Mus musculus [14]): 2 mg/kg
12 | CCN(CCCN)CCCNc1nccc2c(C)c3[nH]c4ccc(OC)cc4c3cc12 | 6.70 | – | 15 | 5 | –
13 | CCN(CC)CCCNc1nccc2c(C)c3[nH]c4ccc(OC)cc4c3cc12 | 5.30 | 0.1 | 30 | 15 | MST (Mus musculus [17]): 14.3 days; Range of deaths (Mus musculus [4]): 19 days; ILS at 15 mg/kg (Mus musculus [18]): 24.6%; K app (Nucleic Acid [19]): 3.15e+07 M⁻¹
14 | COc1ccc2[nH]c3c(C)c4ccnc(NCCCN)c4c(C)c3c2c1 | 7.00 | – | 20 | 10 | MST (Mus musculus [21]): 12.2 days; Range of deaths (Mus musculus [22]): 14 days; ILS at 10 mg/kg (Mus musculus [23]): 14%
